According to ChEMBL document CHEMBL1127536, “2-Azetidinones as inhibitors of cholesterol absorption” (J Med Chem, 1994):

Assays:
Cricetinae gen. sp. [1] = assay: Percent reduction in plasma cholesterol was evaluated by hamster cholesterol absorption assay at the particular dose of 50(mg/kg/day); assay type: functional, Cricetulus griseus
How it was run: (§1)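 Hamsters fed cholesterol for 1 week while dosed daily (mg/kg/day). Read-out was inhibition of the rise in plasma cholesterol, measured by a cholesterol oxidase kit method.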

[2] = molecular target: T1, Sterol O-acyltransferase 1 (Rattus norvegicus) (UniProt O70536); assay: Inhibition of Acyl coenzyme A:cholesterol acyltransferase in microsomal ACAT assay at 10 uM
T1 sequence (whole entry): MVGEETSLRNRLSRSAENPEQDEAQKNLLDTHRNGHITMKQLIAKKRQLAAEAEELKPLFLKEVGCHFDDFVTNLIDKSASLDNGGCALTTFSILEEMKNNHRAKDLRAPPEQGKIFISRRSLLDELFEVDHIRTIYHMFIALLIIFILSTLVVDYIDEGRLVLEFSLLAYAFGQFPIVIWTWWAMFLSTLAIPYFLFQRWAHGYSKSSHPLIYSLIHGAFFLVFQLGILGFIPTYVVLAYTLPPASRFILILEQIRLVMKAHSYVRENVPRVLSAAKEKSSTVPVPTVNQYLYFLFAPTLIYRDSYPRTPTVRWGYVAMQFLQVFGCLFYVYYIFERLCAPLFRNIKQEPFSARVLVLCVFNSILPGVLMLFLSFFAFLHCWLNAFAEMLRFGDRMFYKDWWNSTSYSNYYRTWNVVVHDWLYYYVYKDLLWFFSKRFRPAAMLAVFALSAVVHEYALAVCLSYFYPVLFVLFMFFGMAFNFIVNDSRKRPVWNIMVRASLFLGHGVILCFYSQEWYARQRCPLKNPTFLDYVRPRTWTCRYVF
How it was run: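 Rat hepatic microsomes (12.5 μg protein) with 90 µM fatty-acid-free BSA in 0.1 M potassium phosphate, 2 mM DTT, pH 7.4. Compound added from DMSO stocks and preincubated 15 min at 37 °C. Reaction started with [³H]-oleoyl-CoA (10 μM final) and run 15 min at 37 °C. Aliquot spotted on silica TLC, developed, and radioactivity in the cholesteryl oleate band counted by scintillation.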

Cricetinae gen. sp. [3] = assay: Percent reduction of hepatic cholesteryl esters was evaluated by hamster cholesterol absorption assay at the particular dose of 50 (mg/kg/day); assay type: functional, Cricetulus griseus
How it was run: (§2)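 Hamsters fed cholesterol for 1 week while dosed daily (mg/kg/day). Liver was Folch-extracted and neutral lipids were analysed by HPLC, giving the reduction in hepatic cholesteryl ester rise as the absorption marker. ED50 was taken from dose-response curves.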

Cricetinae gen. sp. [4] = assay: Percent reduction in plasma cholesterol was evaluated by hamster cholesterol absorption assay at the particular dose of 50 (mg/kg/day); assay type: functional, Cricetulus griseus; how it was run: as §1
Cricetinae gen. sp. [5] = assay: Percent reduction in plasma cholesterol was evaluated by hamster cholesterol absorption assay at the particular dose of 10 (mg/kg/day); assay type: functional, Cricetulus griseus; how it was run: as §1
Cricetinae gen. sp. [6] = assay: Effective dose evaluated in hamster cholesterol absorption assay; assay type: functional; how it was run: as §2
Cricetinae gen. sp. [7] = assay: Percent reduction of hepatic cholesteryl esters was evaluated by hamster cholesterol absorption assay at the particular dose of 10 (mg/kg/day); assay type: functional, Cricetulus griseus; how it was run: as §2
Cricetinae gen. sp. [8] = assay: Percent reduction of hepatic cholesteryl esters was evaluated by hamster cholesterol absorption assay at the particular dose of 100 (mg/kg/day); assay type: functional, Cricetulus griseus; how it was run: as §2
Cricetinae gen. sp. [9] = assay: Percent reduction in plasma cholesterol was evaluated by hamster cholesterol absorption assay at the particular dose of 100 (mg/kg/day); assay type: functional, Cricetulus griseus; how it was run: as §1
[10] = molecular target: T2, Sterol O-acyltransferase 1 (Rattus norvegicus, UniProt O70536); assay: Concentration required for 50% inhibition of Acyl coenzyme A:cholesterol acyltransferase activity using microsomal ACAT assay
T2 sequence (O70536 whole entry): T1 sequence (whole entry)

[11] = Cricetinae gen. sp., read-out: ED50

Row | SMILES | inhibition ([2]; 10 uM) | Reduction (Cricetinae gen. sp. [3]) | Reduction (Cricetinae gen. sp. [4]) | Reduction (Cricetinae gen. sp. [5]) | Reduction (Cricetinae gen. sp. [7]) | other results
1 | CC[C@]1(CCCc2ccccc2)CN(c2c(OC)cc(OC)cc2OC)C1=O | 38% | -29% | – | – | – | Reduction (Cricetinae gen. sp. [1]): 7%
2 | CC[C@]1(CCCc2ccccc2)CN(c2ccc(OC)cc2)C1=O | – | 0% | 10% | – | – | –
3 | CCCCCCCCCCC(C)(C)C(=O)Nc1c(OC)cc(OC)cc1OC [CL-976] | 72% | – | – | 0% | 33% | ED50 (Cricetinae gen. sp. [6]; [11]): 16 mg/kg/day
4 | COc1ccc([C@@H]2[C@H](CCCc3ccccc3)C(=O)N2c2ccc(OC)cc2)cc1 | – | – | – | 17% | 55% | ED50 (Cricetinae gen. sp. [6]; [11]): 11.5 mg/kg/day
5 | COc1ccc([C@@H]2[C@@H](CCCc3ccccc3)C(=O)N2c2ccc(OC)cc2)cc1 [SCH-48461] | – | 0% | 10% | 43% | 93% | ED50 (Cricetinae gen. sp. [6]): 2.2 mg/kg/day
6 | COc1ccc(N2C(=O)[C@@](C(=O)Cc3ccccc3)(c3ccccc3)[C@H]2c2ccccc2)cc1 | – | – | – | – | – | inhibition ([2]; 25 uM, in the assay text read “at 25 uM” for “at 10 uM”): 83%; Reduction (Cricetinae gen. sp. [8]): 26%; Reduction (Cricetinae gen. sp. [9]): 10%
7 | CC[C@@]1(CCCc2ccccc2)C(=O)N(c2c(OC)cc(OC)cc2OC)[C@@H]1c1ccccc1 | 82% | 31% | 0% | – | – | –
8 | CC[C@]1(CCCc2ccccc2)C(=O)N(c2c(OC)cc(OC)cc2OC)[C@@H]1c1ccccc1 | 42% | 0% | 0% | – | – | –
9 | COc1ccc([C@@H]2[C@@H](CCCc3ccccc3)C(=O)N2c2ccc(OC)cc2)cc1 (racemic) [SCH-48461] | – | – | – | 21% | 60% | ED50 (Cricetinae gen. sp. [6]): 7.1 mg/kg/day

Now from value to compound, other results behind:

Row | inhibition ([2]; 10 uM) | SMILES | Reduction (Cricetinae gen. sp. [3]) | Reduction (Cricetinae gen. sp. [4]) | Reduction (Cricetinae gen. sp. [5]) | Reduction (Cricetinae gen. sp. [7]) | other results
10 | 61% | COc1cc(OC)c(N2C(=O)[C@@H](CCCc3ccccc3)[C@H]2c2ccccc2)c(OC)c1 | -20% | 0% | – | – | –
11 | 28% | COc1ccc(N2C(=O)[C@@H](CCCc3ccccc3)[C@H]2c2ccccc2)cc1 | 0% | – | – | – | Reduction (Cricetinae gen. sp. [1]): 0%
12 | 33% | CC[C@]1(CCCc2ccccc2)C(=O)N(c2ccc(OC)cc2)[C@@H]1c1ccccc1 | 29% | 12% | – | – | –
13 | 84% | COc1ccc(N2C(=O)[C@@](CCCc3ccccc3)(c3ccccc3)[C@H]2c2ccccc2)cc1 | 16% | 11% | – | – | IC50 [10]: 6 µM
